Article PMC4547841 (Bioorganic & medicinal chemistry letters, 2013)

Key:
hsp90 and immunophilins = conditions: millimolar concentration; ref [28]; cited from earlier work
hsp90 [1] = assay: Luciferase refolding assays; format: biochemical; conditions: 17-AAG 1 μM, SM145 50 μM (Figure 3); CA1 in Supplemental Figure S3
Outline: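 Refolding of heat-denatured firefly luciferase, read as luciferase activity over time up to 2 h, in two systems: rabbit reticulocyte lysate, and a pure protein system with 1μM hsp70, 0.2μM hsp40, 0.1μM HOP and 0.5μM hsp90. Test compounds at 1μM or 50μM. n=3, mean±SEM.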

hsp70 = hsp70 protein level in HeLa cell lysate, western blot; format: cell-based; conditions: normalized to GAPDH and DMSO control, n≥3
Outline: (§1)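 HeLa cells treated with test compounds at two concentrations each (100nM and 1μM, or 5μM and 50μM). Cell lysates analysed by western blot. Bands quantitated by densitometry, normalized to GAPDH and to DMSO control. n≥3, mean±SEM.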

heat shock response = assay: Heat shock response; format: cell-based; conditions: HeLa; 17-AAG 100 nM and 1 μM, CA1 and SM145 5 μM and 50 μM; hsp70, hsp90, HSF1 levels
hsp90 and FKBP51 = assay: TPR co-chaperone and hsp90 binding assay, FKBP51
Outline: (§2)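 Binding of each TPR co-chaperone (Unc45, CHIP, TOM70, HOP, Cyp40, FKBP52, FKBP51) to hsp90 measured with increasing test compound, 0–5μM or 0–10μM depending on compound.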

hsp90 and TOM70 = assay: TPR co-chaperone and hsp90 binding assay, TOM70
Outline: as §2

hsp90 and CHIP = assay: TPR co-chaperone and hsp90 binding assay, CHIP; conditions: CA1 at 10 μM
Outline: as §2

hsp90 and Cyp40 = assay: TPR co-chaperone and hsp90 binding assay, Cyp40; conditions: CA1 at 10 μM
Outline: as §2

hsp90 and FKBP52 = assay: TPR co-chaperone and hsp90 binding assay, FKBP52; conditions: CA1 0–10 μM; some Figure 5 data marked * previously published, ref [31]
hsp90 and Unc45 = assay: TPR co-chaperone and hsp90 binding assay, Unc45; conditions: CA1 0–10 μM
Outline: as §2

hsp90 and HOP = assay: TPR co-chaperone and hsp90 binding assay, HOP; conditions: CA1 0–10 μM; some Figure 5 data marked * previously published, ref [31]
FKBP52 = FKBP52 protein level in HeLa cell lysate, western blot; format: cell-based; conditions: n≥3
Outline: as §1

FKBP51 = FKBP51 protein level in HeLa cell lysate, western blot; format: cell-based; conditions: n≥3
Outline: as §1

hsp90 [2] = assay: hsp90 protein level in HeLa cell lysate, western blot; format: cell-based; conditions: 17-AAG 100 nM and 1 μM, normalized to GAPDH and DMSO control, n≥3
Outline: as §1

HSF1 = HSF1 protein level in HeLa cell lysate, western blot; format: cell-based; conditions: 17-AAG 100 nM and 1 μM, normalized to GAPDH and DMSO control, n≥3
Outline: as §1

[3] = test system: glucocorticoid receptor (GR); assay: Glucocorticoid receptor; format: cell-based; conditions: HeLa; 17-AAG 100 nM and 1 μM; n≥3
Outline: as §1

HeLa cells = conditions: assay not described; HeLa treated at IC50 and ten-fold over IC50; ref [36]; cited from earlier work
[4] = 17-AAG 100 nM and 1 μM, normalized to GAPDH, compared to DMSO

CO[C@@H]1[C@@H](OC(N)=O)[C@@H](O)[C@H](Oc2ccc3c(O)c(NC(=O)c4ccc(O)c(CC=C(C)C)c4)c(=O)oc3c2C)OC1(C)C [novabiocin]
disruption of immunophilins from binding to hsp90 (hsp90 and immunophilins): disrupts immunophilins from binding to hsp90

CO[C@H]1[C@H](OC(=O)c2ccc(C)[nH]2)[C@H](O)[C@@H](Oc2ccc3c(O)c(NC(=O)c4c[nH]c(C(=O)Nc5c(O)c6ccc(O[C@H]7OC(C)(C)[C@@H](OC)[C@H](OC(=O)c8ccc(C)[nH]8)[C@@H]7O)c(C)c6oc5=O)c4C)c(=O)oc3c2C)OC1(C)C [CA1, coumermycin A1]
luciferase activity over time (hsp90 [1]): reduce the luciferase activity over time
hsp70 protein level (hsp70; 5 μM and 50 μM): maintenance of hsp70 protein levels
heat shock response triggered (heat shock response): the HSR was not triggered
effect on binding between hsp90 and FKBP51 (hsp90 and FKBP51; CA1 0–10 μM): no impact
inhibition of TOM70 binding to hsp90 (hsp90 and TOM70; CA1 at 10 μM): inhibiting
inhibition of CHIP binding to hsp90 (hsp90 and CHIP): inhibiting
inhibition of Cyp40 binding to hsp90 (hsp90 and Cyp40): inhibiting
effect on binding between hsp90 and FKBP52 (hsp90 and FKBP52): no impact
effect on binding between hsp90 and Unc45 (hsp90 and Unc45): no impact
effect on binding between hsp90 and HOP (hsp90 and HOP): no impact
FKBP52 protein level (FKBP52; CA1 at high concentrations, relative to control): slightly decreases
FKBP51 protein level (FKBP51; CA1 5 μM and 50 μM): little change

C=CCNC1=C2C[C@@H](C)C[C@H](OC)[C@H](O)[C@@H](C)/C=C(\C)[C@H](OC(N)=O)[C@@H](OC)/C=C\C=C(/C)C(=O)NC(=CC1=O)C2=O [17-AAG]
luciferase activity over time (hsp90 [1]): reduce the luciferase activity over time
hsp70 protein level, fold increase (hsp70; 17-AAG 100 nM and 1 μM): ~ 2.5 fold
hsp90 protein level, fold increase (hsp90 [2]): ~3 fold
HSF1 protein level, fold increase (HSF1): ~4 fold
heat shock response triggered (heat shock response): triggering the heat shock response
inhibition of FKBP51 binding to hsp90 (hsp90 and FKBP51; 17-AAG at 5 μM): only partially inhibits
inhibition of TOM70 binding to hsp90 (hsp90 and TOM70; 17-AAG at 5 μM): only partially inhibits
FKBP52 protein level, fold increase (FKBP52; [4]): ~ 4 fold
FKBP51 protein level, fold increase (FKBP51; [4]): ~ 2 fold
GR protein level [3]: no change
IC50 (HeLa cells): ~100 nM
